Measurements as given in ChEMBL document CHEMBL1140412, “F-18 stilbenes as PET imaging agents for detecting beta-amyloid plaques in the brain” (J Med Chem, 2005).
Blank lines part the entries; values can stand above or below the compound they belong to.

How the values were obtained:
[1] = Biodistribution in ICR mouse bone 1 hr after iv injection of [18F]-compound in 0.1% bovine serum albumin solution, n = 3; format: ADME, organism-based, Bone element; conditions: in vivo
Method in brief: (§1)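 Male ICR mice (22-25 g) under isoflurane anesthesia received 0.15 mL of 0.1% BSA solution containing 5-10 μCi [¹⁸F]tracer by tail-vein injection; n = 3 per time point. Killed by cervical dislocation, organs removed, weighed and gamma-counted. %dose/g derived from sample counts vs. diluted initial dose; blood total activity assumed as 7% of body weight. Mean ± SD.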

[2] = Biodistribution in ICR mouse bone 2 hr after iv injection of [18F]-compound in 0.1% bovine serum albumin solution, n = 3; format: ADME, organism-based, Bone element; conditions: in vivo; method in brief: as §1
[3] = Biodistribution in ICR mouse lung 1 hr after iv injection of [18F]-compound in 0.1% bovine serum albumin solution, n = 3; format: ADME, organism-based; conditions: in vivo; method in brief: as §1
[4] = Biodistribution in ICR mouse lung 2 hr after iv injection of [18F]-compound in 0.1% bovine serum albumin solution, n = 3; format: ADME, organism-based; conditions: in vivo; method in brief: as §1
[5] = Biodistribution in ICR mouse skin 1 hr after iv injection of [18F]-compound in 0.1% bovine serum albumin solution, n = 3; format: ADME, organism-based, Zone of skin; conditions: in vivo; method in brief: as §1
[6] = molecular target: Amyloid-beta precursor protein (Homo sapiens, UniProt P05067); assay: Inhibition constant for I-125-IMPY binding to amyloid plaques in Alzheimers disease brain homogenates; format: tissue-based
Method in brief: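 Competition binding in pooled postmortem AD cortical homogenates (dissected gray/white matter, ~100 mg wet tissue/ml PBS pH 7.4; 20-50 μg per tube). [¹²⁵I]IMPY at 0.04-0.06 nM; inhibitors 10^-5-10^-10 M in PBS with 0.1% BSA. Nonspecific binding with 600 nM IMPY. Incubated 2 hr at 37°C, GF/B filtration, PBS washes, gamma counting. Ki from nonlinear regression.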

[7] = Biodistribution in ICR mouse skin 2 hr after iv injection of [18F]-compound in 0.1% bovine serum albumin solution, n = 3; format: ADME, organism-based, Zone of skin; conditions: in vivo; method in brief: as §1
[8] = Biodistribution in ICR mouse blood 1 hr after iv injection of [18F]-compound in 0.1% bovine serum albumin solution, n = 3; format: ADME, organism-based; conditions: in vivo; method in brief: as §1
[9] = Biodistribution in ICR mouse blood 2 hr after iv injection of [18F]-compound in 0.1% bovine serum albumin solution, n = 3; format: ADME, organism-based; conditions: in vivo; method in brief: as §1
[10] = Biodistribution in ICR mouse brain 1 hr after iv injection of [18F]-compound in 0.1% bovine serum albumin solution, n = 3; format: ADME, organism-based; conditions: in vivo; method in brief: as §1
[11] = Biodistribution in ICR mouse brain 2 hr after iv injection of [18F]-compound in 0.1% bovine serum albumin solution, n = 3; format: ADME, organism-based; conditions: in vivo; method in brief: as §1
[12] = Biodistribution in ICR mouse heart 1 hr after iv injection of [18F]-compound in 0.1% bovine serum albumin solution, n = 3; format: ADME, organism-based; conditions: in vivo; method in brief: as §1
[13] = Biodistribution in ICR mouse heart 2 hr after iv injection of [18F]-compound in 0.1% bovine serum albumin solution, n = 3; format: ADME, organism-based; conditions: in vivo; method in brief: as §1
[14] = Biodistribution in ICR mouse liver 1 hr after iv injection of [18F]-compound in 0.1% bovine serum albumin solution, n = 3; format: ADME, organism-based; conditions: in vivo; method in brief: as §1
[15] = Biodistribution in ICR mouse liver 2 hr after iv injection of [18F]-compound in 0.1% bovine serum albumin solution, n = 3; format: ADME, organism-based; conditions: in vivo; method in brief: as §1
[16] = Biodistribution in ICR mouse kidney 1 hr after iv injection of [18F]-compound in 0.1% bovine serum albumin solution, n = 3; format: ADME, organism-based; conditions: in vivo; method in brief: as §1
[17] = Biodistribution in ICR mouse kidney 2 hr after iv injection of [18F]-compound in 0.1% bovine serum albumin solution, n = 3; format: ADME, organism-based; conditions: in vivo; method in brief: as §1
[18] = Biodistribution in ICR mouse muscle 1 hr after iv injection of [18F]-compound in 0.1% bovine serum albumin solution, n = 3; format: ADME, organism-based, Muscle tissue; conditions: in vivo; method in brief: as §1
[19] = Biodistribution in ICR mouse muscle 2 hr after iv injection of [18F]-compound in 0.1% bovine serum albumin solution, n = 3; format: ADME, organism-based, Muscle tissue; conditions: in vivo; method in brief: as §1
[20] = Biodistribution in ICR mouse spleen 1 hr after iv injection of [18F]-compound in 0.1% bovine serum albumin solution, n = 3; format: ADME, organism-based; conditions: in vivo; method in brief: as §1
[21] = Biodistribution in ICR mouse spleen 2 hr after iv injection of [18F]-compound in 0.1% bovine serum albumin solution, n = 3; format: ADME, organism-based; conditions: in vivo; method in brief: as §1
[22] = Biodistribution in ICR mouse bone 2 min. after iv injection of [18F]-compound in 0.1% bovine serum albumin solution, n = 3; format: ADME, organism-based, Bone element; conditions: in vivo; method in brief: as §1
[23] = Biodistribution in ICR mouse lung 2 min. after iv injection of [18F]-compound in 0.1% bovine serum albumin solution, n = 3; format: ADME, organism-based; conditions: in vivo; method in brief: as §1
[24] = Biodistribution in ICR mouse skin 2 min. after iv injection of [18F]-compound in 0.1% bovine serum albumin solution, n = 3; format: ADME, organism-based, Zone of skin; conditions: in vivo; method in brief: as §1
[25] = Biodistribution in ICR mouse blood 2 min. after iv injection of [18F]-compound in 0.1% bovine serum albumin solution, n = 3; format: ADME, organism-based; conditions: in vivo; method in brief: as §1
[26] = Biodistribution in ICR mouse lung 30 min. after iv injection of [18F]-compound in 0.1% bovine serum albumin solution, n = 3; format: ADME, organism-based; conditions: in vivo, 0.5 h; method in brief: as §1
[27] = Biodistribution in ICR mouse skin 30 min. after iv injection of [18F]-compound in 0.1% bovine serum albumin solution, n = 3; format: ADME, organism-based, Zone of skin; conditions: in vivo, 0.5 h; method in brief: as §1
[28] = Biodistribution in ICR mouse blood 30 min. after iv injection of [18F]-compound in 0.1% bovine serum albumin solution, n = 3; format: ADME, organism-based; conditions: in vivo, 0.5 h; method in brief: as §1
[29] = Biodistribution in ICR mouse brain 30 min. after iv injection of [18F]-compound in 0.1% bovine serum albumin solution, n = 3; format: ADME, organism-based; conditions: in vivo, 0.5 h; method in brief: as §1
[30] = Biodistribution in ICR mouse heart 30 min. after iv injection of [18F]-compound in 0.1% bovine serum albumin solution, n = 3; format: ADME, organism-based; conditions: in vivo, 0.5 h; method in brief: as §1
[31] = Biodistribution in ICR mouse kidney 2 min. after iv injection of [18F]-compound in 0.1% bovine serum albumin solution, n = 3; format: ADME, organism-based; conditions: in vivo; method in brief: as §1
[32] = Biodistribution in ICR mouse liver 30 min. after iv injection of [18F]-compound in 0.1% bovine serum albumin solution, n = 3; format: ADME, organism-based; conditions: in vivo, 0.5 h; method in brief: as §1
[33] = Biodistribution in ICR mouse muscle 2 min. after iv injection of [18F]-compound in 0.1% bovine serum albumin solution, n = 3; format: ADME, organism-based, Muscle tissue; conditions: in vivo; method in brief: as §1
[34] = Biodistribution in ICR mouse spleen 2 min. after iv injection of [18F]-compound in 0.1% bovine serum albumin solution, n = 3; format: ADME, organism-based; conditions: in vivo; method in brief: as §1
[35] = Biodistribution in ICR mouse kidney 30 min. after iv injection of [18F]-compound in 0.1% bovine serum albumin solution, n = 3; format: ADME, organism-based; conditions: in vivo, 0.5 h; method in brief: as §1
[36] = Biodistribution in ICR mouse muscle 30 min. after iv injection of [18F]-compound in 0.1% bovine serum albumin solution, n = 3; format: ADME, organism-based, Muscle tissue; conditions: in vivo, 0.5 h; method in brief: as §1
[37] = Biodistribution in ICR mouse spleen 30 min. after iv injection of [18F]-compound in 0.1% bovine serum albumin solution, n = 3; format: ADME, organism-based; conditions: in vivo, 0.5 h; method in brief: as §1
[38] = Biodistribution in ICR mouse bone 30 min. after iv injection of [18F]-compound in 0.1% bovine serum albumin solution, n = 3; format: ADME, organism-based, Bone element; conditions: in vivo, 0.5 h; method in brief: as §1
[39] = Biodistribution in ICR mouse brain 2 min. after iv injection of [18F]-compound in 0.1% bovine serum albumin solution, n = 3; format: ADME, organism-based; conditions: in vivo; method in brief: as §1
[40] = Biodistribution in ICR mouse heart 2 min. after iv injection of [18F]-compound in 0.1% bovine serum albumin solution, n = 3; format: ADME, organism-based; conditions: in vivo; method in brief: as §1
[41] = Biodistribution in ICR mouse liver 2 min. after iv injection of [18F]-compound in 0.1% bovine serum albumin solution, n = 3; format: ADME, organism-based; conditions: in vivo; method in brief: as §1

Sequence of Amyloid-beta precursor protein (P05067 whole entry): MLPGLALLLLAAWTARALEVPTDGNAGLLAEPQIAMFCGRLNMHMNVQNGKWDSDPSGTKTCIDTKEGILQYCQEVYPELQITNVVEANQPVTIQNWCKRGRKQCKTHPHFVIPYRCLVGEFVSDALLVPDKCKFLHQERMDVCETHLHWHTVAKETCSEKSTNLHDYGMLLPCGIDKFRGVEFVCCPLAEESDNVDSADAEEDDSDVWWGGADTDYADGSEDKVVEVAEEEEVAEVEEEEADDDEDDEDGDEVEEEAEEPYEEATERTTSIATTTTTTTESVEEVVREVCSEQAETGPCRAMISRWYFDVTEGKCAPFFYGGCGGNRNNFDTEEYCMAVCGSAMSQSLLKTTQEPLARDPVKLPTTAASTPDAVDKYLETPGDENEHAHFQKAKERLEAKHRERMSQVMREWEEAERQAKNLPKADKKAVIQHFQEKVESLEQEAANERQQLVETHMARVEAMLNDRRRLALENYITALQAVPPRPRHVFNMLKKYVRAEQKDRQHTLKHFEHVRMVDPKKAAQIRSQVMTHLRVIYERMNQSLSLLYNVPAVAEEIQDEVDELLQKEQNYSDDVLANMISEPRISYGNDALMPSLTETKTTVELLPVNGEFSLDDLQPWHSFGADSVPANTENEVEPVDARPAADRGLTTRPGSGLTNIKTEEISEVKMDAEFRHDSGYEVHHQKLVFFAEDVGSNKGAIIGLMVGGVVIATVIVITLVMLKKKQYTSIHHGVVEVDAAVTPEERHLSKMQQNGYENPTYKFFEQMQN

Compound: Nc1ccc(/C=C/c2ccc(O)cc2)cc1
Ki [6]: 95 nM

Compound: Nc1ccc(/C=C/c2ccc(OCC(CO)CF)cc2)cc1 (stereo not given)
Ki [6]: 15 nM

More lines, in order of falling Ki [6], values ahead:

Biodistribution [1]: 6.5 %Dose/g
Biodistribution [2]: 8.63 %Dose/g
Biodistribution [3]: 5 %Dose/g
Biodistribution [4]: 3.74 %Dose/g
Biodistribution [5]: 1.65 %Dose/g
Ki [6]: 15 nM
Biodistribution [7]: 1 %Dose/g
Biodistribution [8]: 1.51 %Dose/g
Biodistribution [9]: 1.18 %Dose/g
Biodistribution [10]: 2.97 %Dose/g
Biodistribution [11]: 1.37 %Dose/g
Biodistribution [12]: 1.45 %Dose/g
Biodistribution [13]: 0.91 %Dose/g
Biodistribution [14]: 13.46 %Dose/g
Biodistribution [15]: 9.51 %Dose/g
Biodistribution [16]: 2.97 %Dose/g
Biodistribution [17]: 2.19 %Dose/g
Biodistribution [18]: 1.22 %Dose/g
Biodistribution [19]: 0.66 %Dose/g
Biodistribution [20]: 1.24 %Dose/g
Biodistribution [21]: 0.99 %Dose/g
Biodistribution [22]: 1.57 %Dose/g
Biodistribution [23]: 93.4 %Dose/g
Biodistribution [24]: 0.67 %Dose/g
Biodistribution [25]: 1.79 %Dose/g
Biodistribution [26]: 12.93 %Dose/g
Biodistribution [27]: 1.69 %Dose/g
Biodistribution [28]: 1.65 %Dose/g
Biodistribution [29]: 5.21 %Dose/g
Biodistribution [30]: 2.76 %Dose/g
Biodistribution [31]: 13.32 %Dose/g
Biodistribution [32]: 14.65 %Dose/g
Biodistribution [33]: 0.84 %Dose/g
Biodistribution [34]: 4.43 %Dose/g
Biodistribution [35]: 4.64 %Dose/g
Biodistribution [36]: 1.53 %Dose/g
Biodistribution [37]: 2.45 %Dose/g
Biodistribution [38]: 2.06 %Dose/g
Biodistribution [39]: 5.55 %Dose/g
Biodistribution [40]: 10.43 %Dose/g
Biodistribution [41]: 14.13 %Dose/g
Compound: CN(C)c1ccc(/C=C/c2ccc(OCC(CO)C[18F])cc2)cc1 (stereo not given)

Biodistribution [1]: 5.3 %Dose/g
Biodistribution [2]: 7.76 %Dose/g
Biodistribution [3]: 7.51 %Dose/g
Biodistribution [4]: 4.15 %Dose/g
Biodistribution [5]: 1.22 %Dose/g
Ki [6]: 5 nM
Biodistribution [7]: 0.57 %Dose/g
Biodistribution [8]: 1.82 %Dose/g
Biodistribution [9]: 0.78 %Dose/g
Biodistribution [10]: 0.72 %Dose/g
Biodistribution [11]: 0.31 %Dose/g
Biodistribution [12]: 1.54 %Dose/g
Biodistribution [13]: 0.65 %Dose/g
Biodistribution [14]: 14.58 %Dose/g
Biodistribution [15]: 8.14 %Dose/g
Biodistribution [16]: 3.06 %Dose/g
Biodistribution [17]: 1.5 %Dose/g
Biodistribution [18]: 0.85 %Dose/g
Biodistribution [19]: 0.41 %Dose/g
Biodistribution [20]: 1.37 %Dose/g
Biodistribution [21]: 1.22 %Dose/g
Biodistribution [22]: 1.53 %Dose/g
Biodistribution [23]: 26.13 %Dose/g
Biodistribution [24]: 0.92 %Dose/g
Biodistribution [25]: 2.6 %Dose/g
Biodistribution [26]: 8.9 %Dose/g
Biodistribution [27]: 1.49 %Dose/g
Biodistribution [28]: 2.47 %Dose/g
Biodistribution [29]: 1.7 %Dose/g
Biodistribution [30]: 2.06 %Dose/g
Biodistribution [31]: 11.7 %Dose/g
Biodistribution [32]: 19.6 %Dose/g
Biodistribution [33]: 0.74 %Dose/g
Biodistribution [34]: 5.01 %Dose/g
Biodistribution [35]: 4.13 %Dose/g
Biodistribution [36]: 1.31 %Dose/g
Biodistribution [37]: 2.41 %Dose/g
Biodistribution [38]: 2.13 %Dose/g
Biodistribution [39]: 9.75 %Dose/g
Biodistribution [40]: 7.49 %Dose/g
Biodistribution [41]: 20.61 %Dose/g
Compound: CNc1ccc(/C=C/c2ccc(OCC(CO)C[18F])cc2)cc1 (stereo not given)

Ki [6]: 1.1 nM
Compound: CN(C)c1ccc(/C=C/c2ccc(O)cc2)cc1
